Screens deposited in PubChem BioAssay by several laboratories.
rCAG binder: r(CAG) repeat RNA binding; TO-PRO-1 dye displacement fluorescence; inhibition, % at 3 µM; hit rate 1.3% among 370,000; AID 651821;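 active = inhibition above the plate cutoff, the mean of all test compounds on that plate plus 3 SD, cut at about 35% in these data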;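 also: 0% = DMSO alone and 100% = 100 µM mitoxantrone as full dye displacement; higher means more dye released from RNA so lower well fluorescence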
V-ATPase pHluor: alters yeast V-ATPase proton transport. S. cerevisiae, pHLuorin cytosolic pH fluorescence. response, % at 10 µM. hit rate 0.37% among 350,000. AID 504577; in the data active = response mostly above about 7.3%, no sharp cut-off; inactive = mostly below about 5.4%; also: actives read high
Beta2AR agonist: activates human beta-2 adrenergic receptor causing internalization. AID 504454. hit rate 0.43% among 340,000. Am2.2-beta2AR cells, FAP receptor internalization, flow cytometry. response, % (test concentration not listed). P07550;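 active = response above a set limit, near 3 SD of response in nonfluorescent compounds, cut at about 42% in these data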
Target sequence (P07550 whole entry, looked up): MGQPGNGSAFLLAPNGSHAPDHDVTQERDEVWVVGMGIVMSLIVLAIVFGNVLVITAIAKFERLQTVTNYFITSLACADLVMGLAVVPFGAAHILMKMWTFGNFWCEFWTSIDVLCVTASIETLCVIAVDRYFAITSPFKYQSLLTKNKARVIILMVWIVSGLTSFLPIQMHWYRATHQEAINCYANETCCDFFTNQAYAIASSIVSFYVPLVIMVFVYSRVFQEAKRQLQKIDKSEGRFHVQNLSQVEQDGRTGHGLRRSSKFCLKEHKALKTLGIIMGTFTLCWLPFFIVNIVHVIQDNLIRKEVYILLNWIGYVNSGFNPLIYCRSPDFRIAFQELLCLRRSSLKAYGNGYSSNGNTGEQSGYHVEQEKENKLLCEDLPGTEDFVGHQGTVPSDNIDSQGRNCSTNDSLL
MPTP block: permeability transition pore inhibition; isolated mouse mitochondria, Ca2+ swelling absorbance, 30 min; inhibition, % at 10 µM; hit rate 1.4% among 360,000;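 active = inhibition of 50% or more, scaled per plate between neutral and stimulator controls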;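 also: 0% = DMSO wells given calcium and 100% = 1 mM EGTA wells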
Granule exo inh: blocks lytic granule exocytosis; TALL-104 LAMP-1 surface exposure, flow cytometry; cells stimulated with thapsigargin and PMA; inhibition, % at 10 µM; hit rate 0.66% among 360,000;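 active = inhibition above about 55%, limit read from the data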
T cell modulator: T cell immune modulators affecting CD8 T cell-vesicle binding. 2C CD8+ T cell-vesicle binding, flow cytometry; stronger effect = lower value. response (vesicle binding), % at 7 µM. hit rate 0.068% among 330,000. AID 2052;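 active = response, share of CD8 T cells binding vesicles, and their 90th percentile fluorescence all below set limits, cut at about 80% in these data, passing the limit was not always enough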;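 also: values below 100% mean blocked vesicle binding to the CD8+ T cells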
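Material: murine 2C transgenic CD8+ T lymphocytes / Also added: QL9-peptide-loaded Drosophila micro-vesicles bearing Ld, ICAM-1 and B7-1 / Schedule: binding step 1.5 h, 37 °C, antibody labelling 20 min, ice / Signal: flow cytometry, PE anti-B7-1 (FL2) versus Alexa647 anti-CD8 (FL8), PFA-fixed / Evaluation: percent CD8+ FL2 mean versus row control / Benchmarks: naked versus QL9-loaded vesicles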
Rh123 counter: mitochondrial membrane potential, counter-screen. shares compounds with MPTP block. isolated mitochondria, Rhodamine 123 fluorescence. inhibition, % at 10 µM. hit rate 78% among 5,000; in the data active = inhibition above about 22%;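 also: 0% = DMSO vehicle and 100% = positive control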
MPTP swell DR: MPTP inhibition, dose response swelling confirmation | shares compounds with MPTP block | isolated mitochondria swelling, absorbance | IC50, µM | hit rate 58% among 780 | AID 651561; in the data active = IC50 below about 20 µM
MPTP counter DR: MPTP inhibitor counter-screen activity, dose response | isolated mitochondria counterscreen, fluorescence read-out | IC50, µM | hit rate 49% among 780 | shares compounds with MPTP block; in the data active = IC50 below about 80 µM
Active calls of the source: *; i = inactive; x = no result given. Most compounds without a hit are left out; they make up all but 3.8% or so of the library.

SMILES	rCAG binder	V-ATPase pHluor	Beta2AR agonist	MPTP block	Granule exo inh	T cell modulator	Rh123 counter	others
COc1ccc(CCNCC(O)COc2cccc(Br)c2)cc1OC (configuration not stated)	-1.8	-1.1	-11.6	1.2	8.7	207.9	x
Nc1nc(Cl)nc2c1ncn2[C@@H]1O[C@H](CO)[C@@H](O)[C@@H]1F	0.7	x	x	x	x	x	x
Cc1cc(-n2c(C)cc(C(=O)CSc3nc(N)cc(=O)[nH]3)c2C)no1	12.7	-2.7	-3.3	23.0	1.8	295.1	x
O=C(Nc1ccccc1)Nc1ccc(S(=O)(=O)N2CCCCC2)cc1	13.6	3.3	5.9	98.6*	-2.8	284.2	88.7*
C=CCNc1ccc2c(c1)OC[C@H](Cc1ccccc1)NS2(=O)=O	-1.0	x	x	x	x	x	x
O=C(CCl)N=c1sccn1Cc1ccccc1Cl	0.4	1.0	25.4	1.1	29.5	329.8	x
CC1CCCCC1NC(=S)Nc1ccc(SC(F)F)cc1 (configuration not stated)	-1.6	-0.4	-2.2	66.4*	-3.4	174.6	91.0*
O=C(NNC(=O)c1cc(-c2cccnc2)nc2ccccc12)Nc1ccc(Cl)cc1	22.7	-0.5	1.9	86.4*	47.0	340.4	85.9*
Oc1ccccc1N=Nc1nc(-c2ccccc2)c(-c2ccccc2)[nH]1	28.6	4.7	13.3	75.6*	0.5	272.6	53.7*
c1ccc(C(Cc2nc(-c3ccncc3)no2)c2ccccc2)cc1	-2.8	-0.1	-3.4	77.6*	5.8	262.2	71.9*
CCOC(=O)C1(CCOc2ccccc2)CCN(Cc2ccc(COC)o2)CC1	-9.9	-1.1	-2.4	61.2*	-1.2	380.8	2.9	MPTP swell DR=19*;MPTP counter DR=36.5*
CN1C(=O)C(N=Nc2ccc([N+](=O)[O-])cc2)SC1=S (configuration not stated)	5.0	-5.7	11.6	111.7*	-12.6	x	69.3*
CN1CCc2cc3c(c4c2[C@H]1[C@H](O)c1ccccc1-4)OCO3	-1.9	2.0	-5.1	-0.5	0.6	x	x
Cc1cc(Br)ccc1NC(=O)C(C)c1ccc([N+](=O)[O-])cc1 (configuration not stated)	7.0	0.2	-5.1	54.5*	13.0	287.9	68.9*
Clc1ccc(-c2nnc(CSc3nnc(-c4cccs4)n3Cc3ccccc3)o2)cc1	-4.2	2.1	-14.1	91.5*	2.5	117.0	89.1*
CC(/C=N\NC(=O)Cn1c(C)nc2ccccc21)=C\c1ccccc1	-0.1	-2.9	0.1	54.0*	-2.8	428.3	64.9*
O=C(Nc1cccc(F)c1)c1cc(S(=O)(=O)NCCC2=CCCCC2)ccc1F	4.4	0.4	-5.2	62.6*	2.9	719.9	77.6*
COc1ccc(CCNC(=O)c2nn(C)cc2Cl)cc1	-3.3	4.7	8.4	-0.7	4.9	433.7	x
CN(Cc1ccccc1Cl)C(=O)CN1C(=O)C2(OCCCO2)c2ccccc21	2.6	x	x	x	x	x	x
CCCCCCc1cc2cc(S(=O)(=O)c3ccc(C)cc3)c(=O)oc2cc1O	26.9	-3.9	1.5	98.6*	-7.0	565.1	78.1*
O=C(NC(NNc1ccc([N+](=O)[O-])cc1)(C(F)(F)F)C(F)(F)F)c1ccccc1Cl	3.2	1.3	-7.9	90.2*	-0.3	437.8	83.8*
CC(C)(C)c1ccc(-c2nnc(SCC3CCCCO3)n2-c2ccc(Cl)cc2)cc1 (configuration not stated)	6.4	x	x	x	x	x	x
O=C(CN1CCCc2ccccc21)N/N=C/c1c(O)ccc2ccccc12	10.5	-1.5	13.4	94.8*	0.8	142.9	88.9*
CCCCNC(=S)Nc1ccc(Oc2ccccc2)cc1	-1.5	4.3	-15.1	76.0*	6.1	588.7	91.4*
O=C(OCc1nnc(-c2ccc(Cl)cc2)o1)c1ccc(O)cc1	2.1	-0.2	-7.6	0.0	1.4	169.5	x
SMILES	rCAG binder	V-ATPase pHluor	Beta2AR agonist	MPTP block	Granule exo inh	T cell modulator	Rh123 counter	others
Cc1ccc(C(=O)Nc2cc(S(=O)(=O)N3CCOCC3)ccc2N2CCCC2)cc1	4.5	-1.3	-78.0	-3.0	-2.3	615.4	x
Cc1ccc(C(C)C)cc1NC(=O)Nc1ccc([N+](=O)[O-])cc1	15.8	-4.9	15.1	83.7*	40.7	73.3	78.6*
COC(=O)[C@]12C[C@H](CC(=O)N3CCCCC3)C(=O)N(Cc3ccccc3)C1=C[C@H](C(C)(C)C)O[C@@H]2C	0.0	x	x	x	x	x	x
Cc1ccc(CN2CCN(CC(=O)NCCCN3CCN(c4ccc(F)cc4)CC3)C2=O)cc1	-5.2	-0.1	1.3	56.1*	0.3	391.0	12.2	MPTP swell DR=13.6*;MPTP counter DR=17.8*
COc1ccccc1CCC[C@@H](CCS(=O)(=O)C(C)C)CC1CCCCC1	3.9	x	x	x	x	x	x
CC(C)(C)NC(=O)Nc1ccc(Br)cc1	2.2	-2.1	2.7	57.8*	0.9	308.1	76.8*
C[C@H](O)[C@@H]1CN2CCc3c([nH]c4cccc(-c5ccccc5)c34)[C@@H]2C[C@@H]1N(C)C(=O)Nc1ccccc1	7.5	x	x	x	x	x	x
Cc1ccc(CC(=O)Nc2cccnc2)cc1	4.0	0.7	-0.7	1.5	-2.8	256.9	x
Cc1ccc(NC(=O)CSc2nn(-c3ccc(Cl)cc3)c(=S)s2)cc1S(=O)(=O)N(C)C	19.6	5.7	0.9	85.8*	4.1	387.8	81.1*
CC(C)OP(=O)(O)C(C)NC(=O)OCc1ccccc1 (configuration not stated)	-0.3	x	x	x	x	x	x
Cn1c2c(c(=O)n(C)c1=O)C(C(F)(F)F)(C(F)(F)F)N=C(CCC1CCCCC1)N2	-0.7	0.8	7.4	93.6*	10.4	172.4	78.8*
N=c1n(Cc2ccccc2)c2ccccc2n1Cc1ccccc1	12.4	-2.3	21.1	12.1	0.2	296.0	x
COC(=O)Cc1ccc(NC(=S)NCCSc2ccc(Cl)cc2)cc1	1.5	3.5	11.5	62.8*	13.4	313.8	77.0*
Cc1nn(-c2ccccc2)c2sc(C(=O)N3CCN(Cc4ccc(F)cc4)CC3)cc12	4.6	x	x	x	x	x	x
Cc1ccc([C@H]2C(C(=O)O)=CC[C@@H](c3cccc(C)c3)N2S(=O)(=O)c2ccc(C)cc2)cc1	9.7	-3.4	2.5	2.7	0.5	i	x
COC[C@H]1CCCN1c1ccc2c(c1)OCCCN(C1CC1)S2(=O)=O	1.5	x	x	x	x	x	x
CCOC(=O)c1sc(NC(=O)CSc2nc(-c3ccco3)cc(C(F)(F)F)n2)c(C#N)c1C	1.1	-0.5	-2.9	84.4*	1.1	237.6	6.7	MPTP swell DR=3.99*;MPTP counter DR=<2.5*
